*1 amine or outer side, *2 acyl side, *3 side chain or, on linkers, in order; H or OH if unused. Where a SMILES comes first, the peptide text is derived from it. Bridges are numbered along the chain shown (N, C = ends). [ ]: non-standard residue; d: D form. Adda = CO[C@@H](Cc1ccccc1)[C@@H](C)/C=C(C)/C=C/[C@H](N[*:1])[C@H](C)C(=O)[*:2]; dAsp(3S-Me) = C[C@H](C(=O)[*:3])[C@@H](N[*:1])C(=O)[*:2]; d(γGlu) = O=C(O)[C@@H](CCC(=O)[*:2])N[*:1]; NMeDha = C=C(NC)C(=O)O
What was measured:
[1] = biological target: T1, Serine-threonine protein phosphatase 2A regulatory subunit (Gallus gallus, UniProt Q8AWE3); experiment: Inhibition activity against protein phosphatase 2A (PP2A), activity taken from literature
T1 sequence (Q8AWE3 whole entry): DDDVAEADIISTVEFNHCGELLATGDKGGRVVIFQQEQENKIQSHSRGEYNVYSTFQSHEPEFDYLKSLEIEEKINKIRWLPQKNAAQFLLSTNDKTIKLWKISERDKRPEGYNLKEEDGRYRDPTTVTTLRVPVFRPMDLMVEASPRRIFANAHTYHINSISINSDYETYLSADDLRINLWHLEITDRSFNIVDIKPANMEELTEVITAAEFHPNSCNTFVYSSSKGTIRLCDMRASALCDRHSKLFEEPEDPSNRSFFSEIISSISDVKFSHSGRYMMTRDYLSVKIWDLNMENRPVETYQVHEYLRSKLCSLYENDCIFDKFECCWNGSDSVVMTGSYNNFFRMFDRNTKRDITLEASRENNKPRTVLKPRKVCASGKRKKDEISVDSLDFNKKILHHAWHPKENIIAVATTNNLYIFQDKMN

[2] = biological target: T1, Serine-threonine protein phosphatase 2A regulatory subunit; experiment: Observed inhibition activity against protein phosphatase 2A (PP2A)
[3] = biological target: T1, Serine-threonine protein phosphatase 2A regulatory subunit; experiment: (§1) Observed inhibition activity of the compounds against protein phosphatases 2A (PP2A)
Procedure, shortened: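 Commercial PP2A (e.g. 3 mU) in MOPS/2-mercaptoethanol/MgCl2/albumin dilution buffer. Preincubated 10 min with inhibitor at pH 8.0 Tris-HCl. Reaction started with KR-pT-IRR phosphopeptide (0.2 mM stock), 60 min at 22 °C. Released phosphate measured by malachite green at 650 nm after 20 min development; IC50 from inhibition curves.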

[4] = biological target: T2, Serine/threonine-protein phosphatase 2A 55 kDa regulatory subunit B alpha isoform (Homo sapiens, UniProt P63151); experiment: as §1
T2 sequence (P63151 whole entry): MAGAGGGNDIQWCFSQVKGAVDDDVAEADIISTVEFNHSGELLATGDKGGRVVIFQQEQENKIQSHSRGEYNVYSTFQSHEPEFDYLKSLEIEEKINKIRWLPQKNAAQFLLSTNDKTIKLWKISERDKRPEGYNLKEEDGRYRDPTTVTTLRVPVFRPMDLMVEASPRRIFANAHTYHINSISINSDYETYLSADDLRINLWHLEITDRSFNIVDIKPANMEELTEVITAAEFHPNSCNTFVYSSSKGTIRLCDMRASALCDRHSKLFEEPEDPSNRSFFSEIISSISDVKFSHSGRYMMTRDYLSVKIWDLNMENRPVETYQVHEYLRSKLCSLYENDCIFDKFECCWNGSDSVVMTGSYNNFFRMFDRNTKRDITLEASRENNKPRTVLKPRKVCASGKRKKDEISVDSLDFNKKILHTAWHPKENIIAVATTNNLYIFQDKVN

Row | Compound | IC50 [1] | IC50 [2] | IC50 [3] | other results
1 | CC=C1C(=O)N[C@@H](C(=O)O)[C@H](C)C(=O)N[C@@H](CCCNC(=N)N)C(=O)N[C@@H](/C=C/C(C)=C/[C@H](C)[C@H](Cc2ccccc2)OC)[C@H](C)C(=O)N[C@@H](C(=O)O)CCC(=O)N1C | 1 nM | 0.2 nM | – | –
2 | C=C1[C@@H](O)[C@@H]2O[C@]3(CC[C@H](/C=C/[C@@H](C)[C@@H]4CC(C)=C[C@@]5(O[C@H](C[C@@](C)(O)C(=O)O)CC[C@H]5O)O4)O3)CC[C@H]2O[C@@H]1[C@@H](O)C[C@H](C)[C@H]1O[C@@]2(CCCCO2)CC[C@H]1C [OKADAIC ACID] | 1 nM | 0.45 nM | – | –
3 | COC[C@@H]([C@H](O)[C@H](O)C(=O)NCC[C@H](C)c1nc(/C=C/C[C@@H]2O[C@]3(C[C@@H](O)[C@@H]2C)O[C@H]([C@H](C[C@H](O)[C@H](C)[C@H](O)[C@H](C)/C=C(C)/C(C)=C/C=C/C(C)=C\C#N)OC)[C@H](OP(=O)(O)O)C3(C)C)co1)N(C)C [CALYCULIN A] | – | – | 7.3 nM | –
4 | COC([C@H](OC(=O)C[C@@H](O)C1=C(C)C(=O)OC1=O)C(C)C)[C@H](O)CC(=O)[C@@H](C)[C@@H](O)CC[C@@H](C)[C@@H]1O[C@]2(CC[C@@H](C)[C@H](CC[C@H](C)C(C)=O)O2)CC[C@@H]1C (single isomer, unassigned) [TAUTOMYCIN] | – | – | 10 nM | –
5 | C=C1C(=O)N[C@H](C)C(=O)N[C@@H](CC(C)C)C(=O)N[C@@H](C(=O)O)[C@H](C)C(=O)N[C@@H](CCCNC(=N)N)C(=O)N[C@@H](/C=C/C(C)=C/[C@H](C)[C@H](Cc2ccccc2)OC)[C@H](C)C(=O)N[C@@H](C(=O)O)CCC(=O)N1C [MICROCYSTIN-LR] (R[Adda][d(γGlu)][NMeDha][dA]L[dAsp(3S-Me)]-OH; lactam N-7) | – | – | – | IC50 [4]: 0.065 nM
6 | COC[C@@H]([C@H](O)[C@H](O)C(=O)N[C@H](C)C[C@H](C)c1nc(/C=C/C[C@@H]2O[C@]3(C[C@@H](O)[C@@H]2C)O[C@H]([C@H](C[C@H](O)[C@H](C)[C@H](O)[C@H](C)/C=C(C)/C(C)=C/C=C/C(C)=C\C#N)OC)[C@H](OP(=O)(O)O)C3(C)C)co1)N(C)C [CALYCULIN] | – | – | 9.71 nM | –

— ChEMBL document CHEMBL1130173, “A model for binding of structurally diverse natural product inhibitors of protein phosphatases PP1 and PP2A” (J Med Chem, 1997)
